Data on 32 compounds can be found in ChEMBL document CHEMBL1141259, “Cytotoxic ent-kauranoids from the medicinal plant Isodon xerophilus” (J Nat Prod, 2007).

Bounds are passed on as bounds.

Holding throughout (type): functional, cell-based
One assay relates to MKN-45. Nature of the assay: Cytotoxicity against human MKN45 cells after 48 hrs. The note with it: MKN-45, 48 h. In short, it runs like this: (§1)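 Human lines obtained from Shanghai Cell Bank and kept in RPMI1640 with hormone-free 15% heat-inactivated FBS, 2 mM glutamine, 100 U/mL penicillin G and 100 µg/mL streptomycin. Seeded in 96-well plates at 5 × 10^4 cells/mL (K562) or 4 × 10^4 cells/mL (MKN45, HepG2). Exposed to compounds for 48 h, then viability was read by CCK-8 at 450 and 650 nm. IC50 is from triplicate experiments.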

A further assay concerns HepG2. Nature of the assay: Cytotoxicity against human HepG2 cells after 48 hrs. The note with it: HepG2, 48 h. In short, it runs like this:
as §1

For a further assay, the system named is K562. Nature of the assay: Cytotoxicity against human K562 cells after 48 hrs. The note with it: K562, 48 h. In short, it runs like this: as §1

A word on the IC50: it is the point on the concentration scale where inhibition reaches its midpoint. The low end stands for inhibition by little substance, the high end for a need for much substance. For `C=C1C(=O)[C@]23C[C@H]1CC[C@H]2[C@@]12CO[C@@]3(O)[C@@H](O)[C@@H]1C(C)(C)CC[C@H]2O` [XEROPHILUSIN I], the figures for the IC50 in the assay on MKN-45, in the assay with HepG2 and with K562 were 6.2 µM, 4 µM and 7.6 µM, respectively.
As to `C=C1C(=O)[C@]23[C@H](O)[C@H]1CC[C@H]2[C@@]12CCC[C@@]4(C)CO[C@H]1O[C@@]3(O)[C@@H](O)[C@H]42` [XEROPHILUSIN D], the IC50 in the assay with MKN-45 is 3.9 µM; in the assay on HepG2, 4.2 µM; with K562, 9 µM.
Turning to `C=C1C(=O)[C@]23[C@H](O)[C@H]1C[C@H](O)[C@H]2[C@]12CCCC(C)(C)[C@H]1[C@H](O)[C@]3(O)OC2` [ROSTHORIN A], the IC50 in the assay on MKN-45 was found to be 5.4 µM; with HepG2, 6.4 µM; in the assay on K562 it was 0.33 µM.
For the compound `C=C1C(=O)[C@@]23[C@@H]4O[C@H]5O[C@@]2(O)[C@@H](O)[C@@H]2C(C)(C)CCC[C@]52[C@@H]3CC[C@@H]14` [XEROPHILUSIN B], the values for the IC50 in the assay on MKN-45, with HepG2 and in the assay on K562 were 0.4 µM, 3.9 µM and 4.1 µM, respectively.
Take `C=C1C(=O)[C@]23[C@H](O)[C@H]1C[C@H](O)[C@H]2[C@@]12CO[C@@]3(O)[C@@H](O)[C@@H]1[C@](C)(COC(C)=O)CC[C@H]2O` [XEROPHILUSIN VI]: the 50% inhibitory concentration (IC50) in the assay on MKN-45, in the assay with HepG2 and in the assay on K562 was over 10 µM in each case.
On to `C=C1[C@@H](O)[C@]23[C@H](O)[C@H]1CC[C@H]2[C@@]12CO[C@@]3(O)[C@@H](O)[C@@H]1[C@](C)(CO)CC[C@H]2O` [XEROPHILUSIN V], for which the IC50 in the assay on MKN-45, in the assay on HepG2 and with K562 was over 10 µM throughout.
Turning to `C=C1C(=O)[C@]23C[C@H]1C[C@@H](O)[C@@H]2[C@@]1(CCC[C@@](C)(COC(C)=O)[C@H]1C=O)COC3=O` [TRICHORABDAL B], the IC50 with MKN-45, in the assay on HepG2 and in the assay on K562 was over 10 µM each time.
In the case of `C=C1C(=O)[C@]23[C@H](O)[C@H]1CC[C@H]2[C@]12CCCC(C)(C)[C@H]1[C@H](O)[C@]3(O)OC2=O` [XEROPHILUSIN N], the figures for the IC50 in the assay with MKN-45, in the assay on HepG2 and in the assay with K562 were 4.8 µM, over 10 µM and 1.2 µM, respectively.
On to `C=C1C(=O)[C@]23[C@H](O)[C@H]1C[C@H](O)[C@H]2[C@]1(C=O)CCCC(C)(C)[C@H]1C(=O)[C@@H]3O` [XEROPHILUSINE I], for which the IC50 in the assay with MKN-45 is 2.8 µM; with HepG2, 0.19 µM; with K562 it was 0.04 µM.
For `C=C1C(=O)[C@@]23C(=O)[C@@H](O)[C@@H]4C(C)(C)CCC[C@@]4(C=O)[C@@H]2[C@@H](O)C[C@@H]1[C@H]3O` [XEROPHILUSIN II], the IC50 in the assay with MKN-45 is over 10 µM; in the assay with HepG2 it was 4.5 µM; in the assay with K562, 1 µM.
For the compound `C=C1[C@@H](OC(C)=O)[C@]23[C@H](O)[C@H]1CC[C@H]2[C@]12CCCC(C)(C)[C@H]1[C@H](OC(C)=O)[C@]3(O)OC2` [RABDOTERNIN C], the IC50 in the assay with MKN-45, in the assay on HepG2 and in the assay on K562 was over 10 µM in each case.
In the case of `C=C1C(=O)[C@]23[C@H](O)[C@H]1CC[C@H]2[C@]12[C@H](O)CCC(C)(C)[C@H]1[C@H](O)[C@]3(O)O[C@@H]2O` [HEBEIRUBESCENSINS G], the figures for the IC50 in the assay on MKN-45, in the assay with HepG2 and with K562 were over 10 µM, over 10 µM and 5.3 µM, respectively.
`C=C1C(=O)[C@]23[C@H](O)[C@H]1C[C@H](OC(C)=O)[C@H]2[C@]12CCCC(C)(C)[C@H]1C(=O)[C@]3(O)[C@H]2O` [XEROPHILUSIN F]: the 50% inhibitory concentration (IC50) in the assay with MKN-45 is over 10 µM; in the assay with HepG2 it was 4.9 µM; in the assay with K562, 4.3 µM.
On the same counts, the results for `C=C1C(=O)[C@]23[C@H](O)[C@H]1CC[C@H]2[C@@]12CO[C@@]3(O)[C@@H](O)[C@@H]1[C@](C)(COC(C)=O)CC[C@H]2O` [xerophilusin G] are over 10 µM, over 10 µM and over 10 µM.
The corresponding values for `C=C1C(=O)[C@@]23[C@@H]4O[C@H]5O[C@@]2(O)[C@@H](O)[C@@H]2C(C)(C)CCC[C@]52[C@@H]3[C@@H](OC(C)=O)C[C@@H]14` [XEROPHILUSIN A] are over 10 µM, over 10 µM and 1.6 µM.
Turning to `COC[C@@H]1C(=O)[C@]23[C@H](O)[C@H]1C[C@H](OC(C)=O)[C@H]2[C@]12CCCC(C)(C)[C@H]1[C@H](O)[C@]3(O)OC2` [XEROPHILUSIN X1], the figures for the IC50 in the assay on MKN-45, in the assay on HepG2 and in the assay with K562 were 3.9 µM, 1.9 µM and 1.5 µM, respectively.
On the same counts, the results for `C=C1C(=O)[C@]23[C@H](O)[C@H]1C[C@H](OC(C)=O)[C@H]2[C@]12CCCC(C)(C)[C@H]1[C@H](O)[C@]3(O)O[C@@H]2OC` [XEROPHILUSIN XII] are 2.1 µM, 4.9 µM and 3.6 µM.
Consider `C=C1C(=O)[C@]23C[C@H]1CC[C@H]2[C@@]12CO[C@@]3(O)[C@@H](O)[C@@H]1[C@](C)(COC(C)=O)[C@@H](O)C[C@H]2O` [MAOECRYSTAL I], for which the figures for the IC50 in the assay with MKN-45, in the assay on HepG2 and in the assay with K562 were 1.3 µM, over 10 µM and over 10 µM, respectively.
`C=C1C(=O)[C@]23[C@H](O)[C@H]1C[C@H](O)[C@H]2[C@]12CCCC(C)(C)[C@H]1[C@H](O)[C@]3(O)O[C@@H]2OC` [XEROPHILUSIN XI]: the IC50 in the assay with MKN-45, in the assay on HepG2 and with K562 was over 10 µM in each case.
In the case of `C=C1C(=O)[C@]23[C@H](O)[C@H]1CC[C@H]2[C@@]12C(O)O[C@@]3(O)[C@@H](O)[C@@H]1C(C)(C)CC[C@H]2O` (stereo not given in full) [HEBEIRUBESCENSINS H], the IC50 in the assay with MKN-45 is over 10 µM; in the assay with HepG2, over 10 µM; in the assay on K562, 5.3 µM.
In the case of `C=C1C(=O)[C@]23C[C@H]1C[C@@H](O)[C@H]2[C@]12CCC[C@@](C)(COC(C)=O)[C@H]1[C@H](O)[C@]3(O)OC2` [LONGIKAURIN D], the IC50 with MKN-45 is 0.34 µM; in the assay on HepG2, 0.56 µM; with K562, 0.56 µM.
Regarding `C=C1[C@@H]2C[C@H](OC(C)=O)[C@H]3[C@]45CCCC(C)(C)[C@H]4[C@H](OC(C)=O)[C@](O)(OC5)[C@]3([C@@H]2O)[C@H]1O` [XEROPHILUSIN X], the IC50 in the assay with MKN-45, in the assay on HepG2 and with K562 was over 10 µM in each case.
In the case of `C=C1C(=O)[C@]23[C@H](O)[C@H]1CC[C@H]2[C@]12CCC[C@@](C)(CO)[C@H]1[C@H](O)[C@]3(O)OC2` [XEROPHILUSIN IV], the IC50 in the assay with MKN-45, in the assay with HepG2 and in the assay with K562 was over 10 µM throughout.
As for `C=C1C(=O)[C@]23[C@H](O)[C@H]1CC[C@H]2[C@@]12C(OC)O[C@@]3(O)[C@@H](O)[C@@H]1C(C)(C)CC[C@H]2O` (stereo not given in full) [RABDOTERNIN E], the values for the IC50 with MKN-45, in the assay with HepG2 and in the assay on K562 were over 10 µM, over 10 µM and 2.4 µM, respectively.
Take `C=C1C(=O)[C@@]23[C@@H]4OC5O[C@@]2(O)[C@@H](O)[C@@H]2C(C)(C)CC[C@@H](O)[C@]52[C@@H]3CC[C@@H]14` [PONICIDIN]: the IC50 with MKN-45 was over 10 µM; with HepG2, 0.96 µM; with K562 it was 1.3 µM.
With `CC(=O)O[C@H]1C[C@H]2C3=C(O[C@]4(CC3)C(=O)[C@@]35[C@@H]6O[C@H]7O[C@@]3(O)[C@@H](O)[C@@H]3C(C)(C)CCC[C@@]73[C@@H]5[C@@H](OC(C)=O)C[C@H]64)[C@@]34[C@@H]2O[C@H]2O[C@@]3(O)[C@@H](O)[C@@H]3C(C)(C)CCC[C@]23[C@H]14` [enanderinanin J], the IC50 in the assay with MKN-45, in the assay with HepG2 and in the assay with K562 was over 10 µM in each case.
Take `C=C1C(=O)[C@]23C[C@H]1CC[C@H]2[C@@]12CO[C@@]3(O)[C@@H](O)[C@@H]1[C@](C)(COC(C)=O)CC[C@H]2O` [XEROPHILUSIN H]: the IC50 with MKN-45, with HepG2 and with K562 was over 10 µM throughout.
With `C=C1C(=O)[C@]23[C@H](O)[C@H]1C[C@H](OC(C)=O)[C@H]2[C@]12CCCC(C)(C)[C@H]1[C@H](O)[C@]3(O)OC2` [XEROPHILUSIN K], the IC50 in the assay on MKN-45 amounted to 5.6 µM; with HepG2, 2.2 µM; with K562, 1.4 µM.
On to `C=C1C(=O)[C@]23[C@H](O)[C@H]1C[C@H](O)[C@H]2[C@]12CCCC(C)(C)[C@H]1C(=O)[C@]3(O)[C@H]2O` [PHYLLOSTACHYSIN A], for which the IC50 in the assay with MKN-45 was found to be 3 µM; with K562, 6.6 µM.
With `C=C1[C@@H](O)[C@]23[C@H](O)[C@H]1C[C@H](O)[C@H]2[C@]12CCCC(C)(C)[C@H]1[C@H](OC(C)=O)[C@]3(O)OC2` [RABDOTERNIN D], the IC50 in the assay with MKN-45, in the assay on HepG2 and in the assay with K562 was over 10 µM in each case.
`C=C1C(=O)[C@@]23[C@@H]4O[C@H]5O[C@@]2(O)[C@@H](O)[C@@H]2C(C)(C)CCC[C@]52[C@@H]3[C@@H](O)C[C@@H]14` [MACROCALIN B]: the IC50 in the assay on MKN-45, in the assay on HepG2 and in the assay with K562 was over 10 µM in each case.
As for `C=C1C(=O)[C@]23[C@H](O)[C@H]1CC[C@H]2[C@]12CCC[C@@](C)(COC(C)=O)[C@H]1[C@H](O)[C@]3(O)OC2` [LONGIKAURIN B], the values for the IC50 with MKN-45, in the assay with HepG2 and in the assay on K562 were 0.49 µM, 1.2 µM and 1.6 µM, respectively.
